Measurements published in ChEMBL document CHEMBL4364327, “Discovery of benzimidazole analogs as a novel interleukin-5 inhibitors” (Eur J Med Chem, 2019).

System: not listed separately
Test: Cytotoxicity against human HCC1395BL cells assessed as inhibition of cell viability at 30 uM measured after 48 hrs by MTT assay
Type: cell-based
Settings: read-out: INH
In short: (§1)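 HCC1395 BL or NCI-BL1184 normal B lymphoblasts were cultured in RPMI-1640 or IMDM with 10% FBS at 37 °C and 5% CO₂, with serum but no IL-5. Cells were exposed to compound for 48 h, then to 0.5 mg/mL MTT for a further 3 h. Values are the mean ± SD of three independent measurements.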

SMILES | cytotoxicity at 48 h, 30 µM [%]
CCC(CO)NCc1nc2c(OCC3CCCCC3)cccc2[nH]1 (stereo unspecified) | 7.5
OCC(CC1CCCCC1)NCc1nc2c(OCC3CCCCC3)cccc2[nH]1 (stereo unspecified) | 12.5

Biological target: T1, Interleukin-5 receptor subunit alpha (Mus musculus) (UniProt P21183)
T1 sequence (whole entry): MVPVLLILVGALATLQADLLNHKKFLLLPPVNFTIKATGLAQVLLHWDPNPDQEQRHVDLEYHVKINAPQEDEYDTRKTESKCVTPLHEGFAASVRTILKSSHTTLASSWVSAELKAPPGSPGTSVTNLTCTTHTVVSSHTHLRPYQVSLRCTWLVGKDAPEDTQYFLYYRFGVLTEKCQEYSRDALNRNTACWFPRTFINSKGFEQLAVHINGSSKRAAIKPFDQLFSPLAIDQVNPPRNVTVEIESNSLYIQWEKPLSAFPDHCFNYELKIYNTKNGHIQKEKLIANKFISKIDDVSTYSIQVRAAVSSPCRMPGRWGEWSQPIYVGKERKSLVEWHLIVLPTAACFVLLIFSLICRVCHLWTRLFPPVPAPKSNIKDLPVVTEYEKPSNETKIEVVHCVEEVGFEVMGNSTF
Test: Inhibition of IL-5 receptor in mouse pro-B Y16 cells assessed as decrease in mIL-5 dependent cell proliferation at 50 uM after 48 hrs in presence of 3 units/ml mIL-5 by WST-1 assay relative to control
Type: cell-based
Settings: not given

inhibition [%] | SMILES
79.1 | O=c1c(-c2ccc(O[C@@H]3O[C@H](CO)[C@@H](O)[C@H](O)[C@H]3O)cc2)coc2cc(O)cc(O)c12
70.2 | CCCC1O[C@@H]2C[C@H]3[C@@H]4CCC5=CC(=O)C=C[C@]5(C)[C@H]4[C@@H](O)C[C@]3(C)[C@]2(C(=O)CO)O1 (stereo partly specified)

System: not listed separately
Test: Cytotoxicity against human NCI-BL1184 cells assessed as inhibition of cell viability at 30 uM measured after 48 hrs by MTT assay
Type: cell-based
Settings: read-out: INH
In short: as §1

SMILES | cytotoxicity at 48 h, 30 µM [%]
CCC(CO)NCc1nc2c(OCC3CCCCC3)cccc2[nH]1 (stereo unspecified) | 10.2
OCC(CC1CCCCC1)NCc1nc2c(OCC3CCCCC3)cccc2[nH]1 (stereo unspecified) | 9.8

Biological target: T1, Interleukin-5 receptor subunit alpha (Mus musculus)
Test: Inhibition of IL-5 receptor in mouse pro-B Y16 cells assessed as decrease in mIL-5 dependent cell proliferation at 30 uM after 48 hrs in presence of 3 units/ml mIL-5 by WST-1 assay relative to control
Type: cell-based
Settings: not given
In short: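 Y16 murine early B-cell line was maintained in RPMI-1640 with 8% FBS and 3 units/mL mIL-5. Cells were washed twice in Hanks', resuspended without IL-5 (viability >95%), and plated at 1 × 10⁴ cells per well. A 3 units/mL mIL-5 solution and sample were added. Control wells received medium in place of sample; blank wells received medium in place of mIL-5. After 48 h at 37 °C, WST-1 was added for 2–4 h and A450 was read.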

SMILES | inhibition [%]
COc1ccc(CNCc2nc3c(OCC4CCCCC4)cccc3[nH]2)cc1 | 43.3
COc1ccc(NCc2nc3c(OCC4CCCCC4)cccc3[nH]2)cc1 | 20.3
CCC(CO)NCc1nc2c(OCC3CCCCC3)cccc2[nH]1 (stereo unspecified) | 94.3
CC(C)N(CCO)Cc1nc2c(OCC3CCCCC3)cccc2[nH]1 | 10
OCCCCNCc1nc2c(OCC3CCCCC3)cccc2[nH]1 | 44.3
OCC(NCc1nc2c(OCC3CCCCC3)cccc2[nH]1)c1ccccc1 (stereo unspecified) | 77.7
OCCC(NCc1nc2c(OCC3CCCCC3)cccc2[nH]1)c1ccccc1 (stereo unspecified) | 64.7
OCC(Cc1ccccc1)NCc1nc2c(OCC3CCCCC3)cccc2[nH]1 (stereo unspecified) | 81
CN(CCO)Cc1nc2c(OCC3CCCCC3)cccc2[nH]1 | 42
CCCN(CCO)Cc1nc2c(OCC3CCCCC3)cccc2[nH]1 | 63
CCCC(CO)NCc1nc2c(OCC3CCCCC3)cccc2[nH]1 (stereo unspecified) | 73.3
OCC(CC1CCCCC1)NCc1nc2c(OCC3CCCCC3)cccc2[nH]1 (stereo unspecified) | 94.7
OCCN(Cc1nc2c(OCC3CCCCC3)cccc2[nH]1)C1CCCCC1 | 24
CC(C)(CO)NCc1nc2c(OCC3CCCCC3)cccc2[nH]1 | 54.7
OCCN(Cc1ccccc1)Cc1nc2c(OCC3CCCCC3)cccc2[nH]1 | 62.3
OCCN(Cc1nc2c(OCC3CCCCC3)cccc2[nH]1)CC1CCCCC1 | 76.7

Second part, the compound after the results:

inhibition [%] | SMILES
52.7 | OCCCNCc1nc2c(OCC3CCCCC3)cccc2[nH]1
63.3 | OCCNCc1nc2c(OCC3CCCCC3)cccc2[nH]1
23.7 | OCCCCCNCc1nc2c(OCC3CCCCC3)cccc2[nH]1
43.3 | OCCN(Cc1ccncc1)Cc1nc2c(OCC3CCCCC3)cccc2[nH]1
49.3 | c1ccc(CNCc2nc3c(OCC4CCCCC4)cccc3[nH]2)cc1
25 | c1ccc(NCc2nc3c(OCC4CCCCC4)cccc3[nH]2)cc1
73.3 | COc1ccc(CN(CCO)Cc2nc3c(OCC4CCCCC4)cccc3[nH]2)cc1
34.7 | CCN(CCO)Cc1nc2c(OCC3CCCCC3)cccc2[nH]1
96 | OCCN(Cc1ccc(Cl)cc1)Cc1nc2c(OCC3CCCCC3)cccc2[nH]1
